Where a name gives a salt, the structure may show the parent alone. Activity calls are given as the source filed them. No cut-off for these calls is given here.
Columns and labels:
Format in all cases: functional, cell-based
KB = assay: Cytotoxicity against human KB cells after 48 hrs by MTT assay
Outline: (§1)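 Exponential-phase cells plated, allowed 24 h to establish, then exposed to compound dilutions for 48 h. MTT added (0.1 mg/well) for 4 h, supernatant removed, formazan dissolved in DMSO, absorbance read at 570 nm. IC50 taken as concentration giving 50% growth inhibition; mean ± SD of three experiments run in triplicate.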

MCF7 = assay: Cytotoxicity against human MCF7 cells after 48 hrs by MTT assay; outline: as §1
PC-12 = assay: Induction of neurite outgrowth in rat PC12 cells at 10 uM after 2 days by phase-contrast microscope
Outline: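 PC12 cells kept in DMEM with 10% heat-inactivated fetal calf serum, 5% horse serum, penicillin 50 units/mL and streptomycin 50 µg/mL at 37 °C, 5% CO2. Seeded at 1 × 10^4 cells/mL, cultured one day, then medium replaced with fresh medium containing compound. Cultured 2 days; neurite outgrowth observed by phase-contrast microscopy against untreated control.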

K562 = assay: Cytotoxicity against human K562 cells after 48 hrs by MTT assay; settings: K562, 48 h; outline: as §1

SMILES	Activity (KB)	Activity (MCF7)	Activity (PC-12)	IC50 (K562)
CC(C)=CCc1[nH]c2ccccc2c1C[C@@H]1NC(=O)[C@@H]2CCCN2C1=O [TRYPROSTATIN B]	inactive	inactive	inactive	41 µM
COc1ccc2c(c1)NC(=O)[C@@]21C=C2C(=O)N3CCC[C@H]3C(=O)N2[C@H]1C=C(C)C	inactive	inactive	inactive	–
C/C=C\[C@H](O)[C@H](O)C1=C(C)C(=O)[C@]2(O1)C(=O)N[C@@](OC)(C(=O)c1ccccc1)[C@@H]2O	inactive	inactive	–	–
C[C@@H]1N[C@@H]2N(C1=O)c1ccccc1[C@@]21C[C@@H](n2cnc3ccccc3c2=O)C(=O)O1	inactive	inactive	inactive	–
COc1ccc2c3c([nH]c2c1)[C@H](C=C(C)C)N1C(=O)[C@@H]2CCCN2C(=O)[C@@H]1C3 [FUMITREMORGIN]	inactive	inactive	inactive	41 µM
CC(C)=C[C@H]1c2[nH]c3ccccc3c2C[C@H]2C(=O)N3CCC[C@H]3C(=O)N21	inactive	inactive	inactive	–
C=CC(C)(C)c1[nH]c2cccc3c2c1C[C@@H]1[C@@H]3C[C@@H](C)CN1C	inactive	inactive	inactive	3.1 µM
C=CC(C)(C)c1[nH]c2cccc3c2c1C[C@@H]1[C@@H]3[C@@H](O)[C@@H](C)CN1C	inactive	inactive	inactive	41 µM
COc1ccc2c(C[C@@H]3NC(=O)[C@@H]4CCCN4C3=O)c(CC=C(C)C)[nH]c2c1 [TRYPROSTATIN A]	inactive	inactive	inactive	41 µM
COc1ccc2c3c4n(c2c1)[C@H](C=C(C)C)OOC(C)(C)C[C@@H]4N1C(=O)[C@@H]2CCCN2C(=O)[C@]1(O)[C@H]3O [VERRUCULOGEN]	inactive	inactive	inactive	41 µM
COc1ccc2c(c1)NC(=O)[C@@]21C[C@H]2C(=O)N3CCC[C@H]3C(=O)N2[C@H]1C=C(C)C	inactive	inactive	inactive	–
CS[C@]1(CO)C(=O)N2[C@H]3C(=CC=CC3O)C[C@@]2(SC)C(=O)N1C (stereo partly specified) [DIMETHYLGLIOTOXIN]	inactive	inactive	inactive	41 µM
CC/C=C\[C@H](O)[C@H](O)C1=C(C)C(=O)[C@]2(O1)C(=O)N[C@@](OC)(C(=O)c1ccccc1)[C@@H]2O	inactive	inactive	Active	–
COc1cccc2c1C(=O)c1c(O)c3c(c(O)c1C2=O)C[C@@](O)(C(=O)CO)C[C@@H]3O[C@H]1C[C@H](N)[C@H](O)[C@H](C)O1 [DOXORUBICIN HYDROCHLORIDE]	–	–	–	1.2 µM

From ChEMBL document CHEMBL1151834, “Bioactive alkaloids from endophytic Aspergillus fumigatus” (J Nat Prod, 2009)
